{"source": "ChEMBL document CHEMBL1250448", "about": "“Inhibitor hijacking of Akt activation” (Nat Chem Biol, 2009)", "key": {"[1]": {"system": "RAC-alpha serine/threonine-protein kinase (Homo sapiens), P31749 [M227G,D292A]", "sequence (P31749 whole entry M227G/D292A)": "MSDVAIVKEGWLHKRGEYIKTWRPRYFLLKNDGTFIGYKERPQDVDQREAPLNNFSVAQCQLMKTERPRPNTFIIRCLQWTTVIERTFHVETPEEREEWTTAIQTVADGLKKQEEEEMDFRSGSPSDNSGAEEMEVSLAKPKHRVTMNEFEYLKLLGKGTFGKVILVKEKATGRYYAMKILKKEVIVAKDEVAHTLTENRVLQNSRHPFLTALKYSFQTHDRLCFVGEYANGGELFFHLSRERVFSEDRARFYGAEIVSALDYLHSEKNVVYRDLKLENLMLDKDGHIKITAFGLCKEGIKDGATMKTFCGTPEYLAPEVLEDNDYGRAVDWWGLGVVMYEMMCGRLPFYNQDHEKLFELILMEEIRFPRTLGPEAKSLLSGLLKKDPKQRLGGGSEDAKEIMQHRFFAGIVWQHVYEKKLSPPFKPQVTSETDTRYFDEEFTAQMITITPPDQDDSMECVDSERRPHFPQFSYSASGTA", "test": "Induction of myristoylated AKT1 M227G and kinase dead D292A mutant Ser473 hyperphosphorylation expressed in MiaPaCa2 cells at 2.5 uM after 30 mins by immunoblotting", "format": "cell-based"}, "[2]": {"system": "MCF7", "test": "Induction of myristoylated AKT2 M225G and kinase dead D289A mutant Thr308 hyperphosphorylation expressed in MCF7 cells at 2.5 uM after 30 mins by immunoblotting", "format": "cell-based"}, "[3]": {"system": "MiaPaCa2", "test": "Induction of myristoylated AKT2 M225G mutant Thr308 hyperphosphorylation expressed in MiaPaCa2 cells at 2.5 uM after 30 mins by immunoblotting", "format": "cell-based"}, "[4]": {"system": "HEK-293T", "test": "Induction myristoylated AKT2 M225G mutant Ser473 hyperphosphorylation expressed in HEK293T cells at 2.5 uM after 30 mins pretreated with PDK1 inhibitor BX-795 for 10 mins before compound addition by immunoblotting", "format": "cell-based"}, "[5]": {"system": "RAC-alpha serine/threonine-protein kinase (Homo sapiens), P31749 [M227G]", "sequence (P31749 whole entry M227G)": "as the sequence (P31749 whole entry M227G/D292A) above, with A292D counted along it", "test": "Inhibition of myristoylated AKT1 M227G mutant expressed in HEK293T cells assessed as reduction of GSK3-beta Ser9 phosphorylation after 30 mins by immunoblotting", "format": "cell-based", "conditions": "HEK-293T"}, "[6]": {"system": "RAC-alpha serine/threonine-protein kinase (Homo sapiens), P31749 [M227G]", "test": "Induction of myristoylated AKT1 M227G mutant Ser473 hyperphosphorylation expressed in HEK293T cells at 2.5 uM after 30 mins pretreated with pan-PI3K inhibitor PIK90 for 10 mins before compound addition by immunoblotting", "format": "cell-based", "conditions": "HEK-293T"}, "[7]": {"system": "RAC-alpha serine/threonine-protein kinase (Homo sapiens), P31749 [M227G]", "test": "Induction of myristoylated AKT1 M227G Thr308 hyperphosphorylation expressed in HEK293 cells coexpressing flag-tagged wild type AKT1 after 30 mins by immunoblotting", "format": "cell-based"}, "[8]": {"system": "MiaPaCa2", "test": "Induction of myristoylated AKT2 M225G mutant Ser473 hyperphosphorylation expressed in MiaPaCa2 cells at 2.5 uM after 30 mins by immunoblotting", "format": "cell-based"}, "[9]": {"system": "RAC-alpha serine/threonine-protein kinase (Homo sapiens), P31749 [M227G]", "test": "Induction of myristoylated AKT1 M227G Ser473 hyperphosphorylation expressed in MiaPaCa2 cells at 2.5 uM after 30 mins by immunoblotting", "format": "cell-based"}, "[10]": {"system": "HEK-293T", "test": "Induction of myristoylated AKT3 M229G mutant Ser473 hyperphosphorylation expressed in HEK293T cells at 2.5 uM after 30 mins by immunoblotting", "format": "cell-based"}, "[11]": {"system": "RAC-alpha serine/threonine-protein kinase (Homo sapiens), P31749 [M227G,D292A]", "test": "Induction of myristoylated AKT1 M227G and kinase dead D292A mutant Thr308 hyperphosphorylation expressed in MCF7 cells at 2.5 uM after 30 mins by immunoblotting", "format": "cell-based"}, "[12]": {"system": "RAC-alpha serine/threonine-protein kinase (Homo sapiens), P31749 [M227G]", "test": "Induction of myristoylated AKT1 M227G mutant Thr308 hyperphosphorylation expressed in HEK293T cells at 2.5 uM after 30 mins pretreated with pan-PI3K inhibitor PIK90 for 10 mins before compound addition by immunoblotting", "format": "cell-based", "conditions": "HEK-293T"}, "[13]": {"system": "RAC-alpha serine/threonine-protein kinase (Homo sapiens), P31749 [M227G]", "test": "Induction of myristoylated AKT1 M227G mutant Thr308 hyperphosphorylation expressed in HEK293T cells at 2.5 uM after 30 mins pretreated with mTOR kinase inhibitor PP242 for 10 mins before compound addition by immunoblotting", "format": "cell-based", "conditions": "HEK-293T"}, "[14]": {"system": "HEK-293T", "test": "Induction of myristoylated AKT3 M229G mutant Thr308 hyperphosphorylation expressed in HEK293T cells at 2.5 uM after 30 mins pretreated with mTOR kinase inhibitor PP242 for 10 mins before compound addition by immunoblotting", "format": "cell-based"}, "[15]": {"system": "RAC-alpha serine/threonine-protein kinase (Homo sapiens), P31749 [M227G]", "test": "Induction of flag tagged AKT1 M227G Ser473 hyperphosphorylation expressed in HEK293 cells at 2.5 uM after 30 mins by immunoblotting", "format": "cell-based"}, "[16]": {"system": "RAC-alpha serine/threonine-protein kinase (Homo sapiens), P31749 [M227G]", "test": "Increase in catalytic activity of compound exposed AKT1 M227G mutant expressed in HEK293 cells measured post compound dissociation by in vitro immunoprecipitation kinase assay relative to untreated AKT1 M227G mutant", "conditions": "HEK-293"}, "[17]": {"system": "MiaPaCa2", "test": "Induction of myristoylated AKT2 M225G and kinase dead D289A mutant Thr308 hyperphosphorylation expressed in MiaPaCa2 cells at 2.5 uM after 30 mins by immunoblotting", "format": "cell-based"}, "[18]": {"system": "PC-3", "test": "Induction of myristoylated AKT2 M225G mutant Ser473 hyperphosphorylation expressed in PC3 cells at 2.5 uM after 30 mins by immunoblotting", "format": "cell-based"}, "[19]": {"system": "RAC-alpha serine/threonine-protein kinase (Homo sapiens), P31749 [M227G]", "test": "Induction of myristoylated AKT1 M227G Ser473 hyperphosphorylation expressed in PC3 cells at 2.5 uM after 30 mins by immunoblotting", "format": "cell-based", "conditions": "PC-3"}, "[20]": {"system": "HEK-293T", "test": "Induction myristoylated AKT2 M225G mutant Thr308 hyperphosphorylation expressed in HEK293T cells at 2.5 uM after 30 mins pretreated with PDK1 inhibitor BX-795 for 10 mins before compound addition by immunoblotting", "format": "cell-based"}, "[21]": {"system": "RAC-alpha serine/threonine-protein kinase (Homo sapiens), P31749 [M227G,R25C]", "sequence (P31749 whole entry R25C/M227G)": "as the sequence (P31749 whole entry M227G/D292A) above, with R25C, A292D counted along it", "test": "Induction of myristoylated AKT1 M227G and R25C mutant Thr308 hyperphosphorylation expressed in HEK293T cells at 2.5 uM after 30 mins by immunoblotting", "format": "cell-based", "conditions": "HEK-293T"}, "[22]": {"system": "PC-3", "test": "Induction of myristoylated AKT2 M225G mutant Thr308 hyperphosphorylation expressed in PC3 cells at 2.5 uM after 30 mins by immunoblotting", "format": "cell-based"}, "[23]": {"system": "RAC-alpha serine/threonine-protein kinase (Homo sapiens), P31749 [M227G]", "test": "Induction of myristoylated AKT1 M227G Ser473 hyperphosphorylation expressed in HEK293 cells coexpressing flag-tagged wild type AKT1 after 30 mins by immunoblotting", "format": "cell-based"}, "[24]": {"system": "MCF7", "test": "Induction of myristoylated AKT2 M225G mutant Ser473 hyperphosphorylation expressed in MCF7 cells at 2.5 uM after 30 mins by immunoblotting", "format": "cell-based"}, "[25]": {"system": "MCF7", "test": "Induction of myristoylated AKT2 M225G and kinase dead D289A mutant Ser473 hyperphosphorylation expressed in MCF7 cells at 2.5 uM after 30 mins by immunoblotting", "format": "cell-based"}, "[26]": {"system": "RAC-alpha serine/threonine-protein kinase (Homo sapiens), P31749 [M227G,D292A]", "test": "Induction of myristoylated AKT1 M227G and kinase dead D292A mutant Thr308 hyperphosphorylation expressed in HEK293T cells at 2.5 uM after 30 mins by immunoblotting", "format": "cell-based", "conditions": "HEK-293T"}, "[27]": {"biological_target": "RAC-alpha serine/threonine-protein kinase (Rattus norvegicus) (UniProt P47196)", "sequence (P47196 whole entry)": "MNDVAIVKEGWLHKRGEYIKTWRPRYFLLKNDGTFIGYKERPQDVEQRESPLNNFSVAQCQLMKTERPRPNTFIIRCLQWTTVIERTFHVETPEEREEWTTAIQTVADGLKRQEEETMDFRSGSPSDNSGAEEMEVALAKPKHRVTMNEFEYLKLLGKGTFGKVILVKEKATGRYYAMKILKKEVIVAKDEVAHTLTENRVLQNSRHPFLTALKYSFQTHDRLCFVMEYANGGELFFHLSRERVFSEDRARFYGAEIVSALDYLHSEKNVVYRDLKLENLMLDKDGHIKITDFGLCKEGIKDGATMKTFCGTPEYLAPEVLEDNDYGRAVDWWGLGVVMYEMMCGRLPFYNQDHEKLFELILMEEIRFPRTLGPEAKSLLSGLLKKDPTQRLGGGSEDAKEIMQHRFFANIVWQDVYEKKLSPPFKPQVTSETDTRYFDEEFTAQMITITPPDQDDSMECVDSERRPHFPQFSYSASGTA", "test": "Induction AKT1 Ser473 hyperphosphorylation in insulin-induced rat L6 cells after 20 mins before insulin stimulation by immunoblotting", "format": "cell-based"}, "[28]": {"biological_target": "Proto-oncogene tyrosine-protein kinase receptor Ret (Homo sapiens) (UniProt P07949)", "sequence (P07949 whole entry)": "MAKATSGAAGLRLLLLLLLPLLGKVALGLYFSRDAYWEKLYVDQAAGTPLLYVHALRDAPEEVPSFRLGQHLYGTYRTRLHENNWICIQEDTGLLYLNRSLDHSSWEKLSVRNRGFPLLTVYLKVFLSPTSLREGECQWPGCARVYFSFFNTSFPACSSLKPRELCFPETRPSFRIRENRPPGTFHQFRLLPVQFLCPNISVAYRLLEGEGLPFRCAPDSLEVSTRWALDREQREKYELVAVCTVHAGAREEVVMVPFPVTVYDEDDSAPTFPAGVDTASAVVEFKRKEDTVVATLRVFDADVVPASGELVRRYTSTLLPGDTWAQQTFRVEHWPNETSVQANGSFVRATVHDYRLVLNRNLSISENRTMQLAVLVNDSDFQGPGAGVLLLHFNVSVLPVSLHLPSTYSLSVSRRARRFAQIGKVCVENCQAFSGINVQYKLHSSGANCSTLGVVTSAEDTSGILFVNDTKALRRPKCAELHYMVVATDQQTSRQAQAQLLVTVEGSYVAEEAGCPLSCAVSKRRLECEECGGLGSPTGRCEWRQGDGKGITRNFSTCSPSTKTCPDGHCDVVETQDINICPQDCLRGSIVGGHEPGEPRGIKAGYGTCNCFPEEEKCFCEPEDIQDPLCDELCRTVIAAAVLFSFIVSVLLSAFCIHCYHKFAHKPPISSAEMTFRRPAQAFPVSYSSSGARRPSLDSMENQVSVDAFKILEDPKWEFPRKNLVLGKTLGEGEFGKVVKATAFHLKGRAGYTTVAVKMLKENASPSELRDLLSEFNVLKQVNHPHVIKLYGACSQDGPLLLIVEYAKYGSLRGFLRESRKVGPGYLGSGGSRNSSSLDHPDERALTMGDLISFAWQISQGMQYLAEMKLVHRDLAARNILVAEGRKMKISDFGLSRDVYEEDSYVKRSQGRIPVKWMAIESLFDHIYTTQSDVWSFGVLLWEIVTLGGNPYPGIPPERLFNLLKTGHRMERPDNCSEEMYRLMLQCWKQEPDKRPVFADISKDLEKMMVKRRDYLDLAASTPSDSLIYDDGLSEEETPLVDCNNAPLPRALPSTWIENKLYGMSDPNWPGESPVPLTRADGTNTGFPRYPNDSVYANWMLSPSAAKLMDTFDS", "test": "Inhibition of RET at 1 uM in presence of 100 uM ATP by Select Screen kinase assay relative to untreated control", "outline": "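Profiling panel of 220 purified kinases (SelectScreen), each compound tested at 1 μM. Read-out is percent inhibition of kinase activity.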"}, "[29]": {"biological_target": "Insulin receptor (Homo sapiens) (UniProt P06213)", "sequence (P06213 28-758 limits assumed)": "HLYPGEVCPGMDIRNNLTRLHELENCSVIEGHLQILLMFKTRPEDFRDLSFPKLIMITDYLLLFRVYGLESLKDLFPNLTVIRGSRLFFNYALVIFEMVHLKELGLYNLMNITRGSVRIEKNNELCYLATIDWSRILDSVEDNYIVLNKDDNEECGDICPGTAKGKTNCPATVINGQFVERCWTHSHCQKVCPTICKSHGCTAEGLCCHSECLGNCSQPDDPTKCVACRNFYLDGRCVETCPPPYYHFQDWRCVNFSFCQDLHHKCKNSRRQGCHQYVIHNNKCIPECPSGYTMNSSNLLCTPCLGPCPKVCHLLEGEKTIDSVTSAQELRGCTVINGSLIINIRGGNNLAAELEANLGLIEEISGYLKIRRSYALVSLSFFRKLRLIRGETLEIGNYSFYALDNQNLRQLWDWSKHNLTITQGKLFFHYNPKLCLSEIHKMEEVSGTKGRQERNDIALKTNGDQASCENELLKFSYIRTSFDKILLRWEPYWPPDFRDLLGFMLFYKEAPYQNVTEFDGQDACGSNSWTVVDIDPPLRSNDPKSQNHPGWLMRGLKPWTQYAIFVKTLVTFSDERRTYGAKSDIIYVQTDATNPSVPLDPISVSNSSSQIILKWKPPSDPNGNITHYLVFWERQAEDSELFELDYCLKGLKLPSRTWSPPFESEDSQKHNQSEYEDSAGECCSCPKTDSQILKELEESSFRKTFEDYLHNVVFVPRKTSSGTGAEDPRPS", "sequence (P06213 763-1382 limits assumed)": "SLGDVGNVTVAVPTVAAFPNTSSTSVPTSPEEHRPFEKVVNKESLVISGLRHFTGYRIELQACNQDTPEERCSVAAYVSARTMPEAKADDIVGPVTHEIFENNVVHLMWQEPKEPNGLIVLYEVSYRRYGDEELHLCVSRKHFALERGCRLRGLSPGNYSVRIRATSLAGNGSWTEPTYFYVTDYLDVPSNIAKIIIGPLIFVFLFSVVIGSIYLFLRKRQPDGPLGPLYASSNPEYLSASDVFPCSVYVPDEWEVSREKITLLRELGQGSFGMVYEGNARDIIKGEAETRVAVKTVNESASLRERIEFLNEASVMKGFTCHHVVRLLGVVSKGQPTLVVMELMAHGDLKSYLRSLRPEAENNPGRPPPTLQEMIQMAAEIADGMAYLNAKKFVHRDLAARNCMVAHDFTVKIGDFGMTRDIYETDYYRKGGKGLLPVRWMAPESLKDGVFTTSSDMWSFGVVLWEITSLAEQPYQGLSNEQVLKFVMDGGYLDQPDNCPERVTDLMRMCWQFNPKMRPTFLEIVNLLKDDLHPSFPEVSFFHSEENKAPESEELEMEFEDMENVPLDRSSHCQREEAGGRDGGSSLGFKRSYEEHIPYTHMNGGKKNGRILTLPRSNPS", "test": "Inhibition of INSR at 1 uM in presence of 10 uM ATP by Select Screen kinase assay relative to untreated control"}, "[30]": {"biological_target": "RAC-alpha serine/threonine-protein kinase (Homo sapiens, UniProt P31749)", "sequence (P31749 whole entry)": "as the sequence (P31749 whole entry M227G/D292A) above, with G227M, A292D counted along it", "test": "Inhibition of AKT1"}, "[31]": {"biological_target": "Serine/threonine-protein kinase 26 (Homo sapiens) (UniProt Q9P289)", "sequence (Q9P289 2-416 limits assumed)": "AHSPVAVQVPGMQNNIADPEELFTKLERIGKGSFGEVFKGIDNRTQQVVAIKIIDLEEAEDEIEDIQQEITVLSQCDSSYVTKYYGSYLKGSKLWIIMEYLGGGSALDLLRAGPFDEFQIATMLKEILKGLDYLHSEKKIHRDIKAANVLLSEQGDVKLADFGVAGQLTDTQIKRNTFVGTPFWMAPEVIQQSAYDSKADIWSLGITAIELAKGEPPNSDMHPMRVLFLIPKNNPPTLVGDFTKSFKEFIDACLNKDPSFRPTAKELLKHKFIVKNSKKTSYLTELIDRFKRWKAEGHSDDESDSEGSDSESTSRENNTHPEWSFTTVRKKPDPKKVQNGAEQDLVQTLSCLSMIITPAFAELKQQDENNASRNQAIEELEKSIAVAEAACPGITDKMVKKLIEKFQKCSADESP", "test": "Inhibition of MST4 at 1 uM in presence of 100 uM ATP by Select Screen kinase assay relative to untreated control"}}, "note": "The source made the active and inactive calls. No cut-off for these calls is given here."}
{"smiles": "CCCc1cc(-c2cncc(OC[C@@H](N)Cc3c[nH]c4ccccc34)c2)cc2c(C)n[nH]c12", "values": [{"measurement": "Activity", "setting": "[1]", "value": "Active"}, {"measurement": "Activity", "setting": "[2]", "value": "Active"}, {"measurement": "Activity", "setting": "[3]", "value": "Active"}, {"measurement": "Activity", "setting": "[4]", "value": "inactive"}, {"measurement": "inhibition", "setting": "[5]", "value": "Active"}, {"measurement": "Activity", "setting": "[6]", "value": "inactive"}, {"measurement": "Activity", "setting": "[7]", "value": "Active"}, {"measurement": "Activity", "setting": "[8]", "value": "Active"}, {"measurement": "Activity", "setting": "[9]", "value": "Active"}, {"measurement": "Activity", "setting": "[10]", "value": "Active"}, {"measurement": "Activity", "setting": "[11]", "value": "Active"}, {"measurement": "Activity", "setting": "[12]", "value": "inactive"}, {"measurement": "Activity", "setting": "[13]", "value": "Active"}, {"measurement": "Activity", "setting": "[14]", "value": "Active"}, {"measurement": "Activity", "setting": "[15]", "value": "Active"}, {"measurement": "fold change (FC)", "setting": "[16]", "value": 10}, {"measurement": "Activity", "setting": "[17]", "value": "Active"}, {"measurement": "Activity", "setting": "[18]", "value": "Active"}, {"measurement": "Activity", "setting": "[19]", "value": "Active"}, {"measurement": "Activity", "setting": "[20]", "value": "inactive"}, {"measurement": "Activity", "setting": "[21]", "value": "inactive"}, {"measurement": "Activity", "setting": "[22]", "value": "Active"}, {"measurement": "Activity", "setting": "[23]", "value": "Active"}, {"measurement": "Activity", "setting": "[24]", "value": "Active"}, {"measurement": "Activity", "setting": "[25]", "value": "Active"}, {"measurement": "Activity", "setting": "[26]", "value": "Active"}]}
{"smiles": "COc1ccccc1N1CCN(c2ncnc3[nH]nc(Br)c23)CC1", "values": [{"measurement": "Activity", "setting": "[27]", "value": "inactive"}, {"measurement": "inhibition", "setting": "[28]", "value": 41, "unit": "%"}, {"measurement": "inhibition", "setting": "[29]", "value": 3, "unit": "%"}, {"measurement": "IC50", "setting": "[30]", "value": 22, "unit": "µM"}, {"measurement": "inhibition", "setting": "[31]", "value": 11, "unit": "%"}]}
{"smiles": "O=C(NCCCNc1nc(Nc2cccc(NC(=O)N3CCCC3)c2)ncc1I)c1cccs1", "values": [{"measurement": "inhibition", "setting": "[28]", "value": 87, "unit": "%"}, {"measurement": "inhibition", "setting": "[29]", "value": 7, "unit": "%"}]}
